Results as given in ChEMBL document CHEMBL1138259, “Novel fluorinated derivatives of the broad-spectrum MMP inhibitors N-hydroxy-2(R)-[[(4-methoxyphenyl)sulfonyl](benzyl)- and (3-picolyl)-amino]-3-methyl-butanamide as potential tools for the molecular imaging of activated MMPs with PET” (J Med Chem, 2007).

Legend:
[1] = molecular target: Neutrophil collagenase (Homo sapiens, UniProt P22894); test: Inhibition of MMP8
[2] = molecular target: Matrix metalloproteinase-9 (Homo sapiens, UniProt P14780); test: Inhibition of MMP9
Chain of Matrix metalloproteinase-9 (P14780 whole entry): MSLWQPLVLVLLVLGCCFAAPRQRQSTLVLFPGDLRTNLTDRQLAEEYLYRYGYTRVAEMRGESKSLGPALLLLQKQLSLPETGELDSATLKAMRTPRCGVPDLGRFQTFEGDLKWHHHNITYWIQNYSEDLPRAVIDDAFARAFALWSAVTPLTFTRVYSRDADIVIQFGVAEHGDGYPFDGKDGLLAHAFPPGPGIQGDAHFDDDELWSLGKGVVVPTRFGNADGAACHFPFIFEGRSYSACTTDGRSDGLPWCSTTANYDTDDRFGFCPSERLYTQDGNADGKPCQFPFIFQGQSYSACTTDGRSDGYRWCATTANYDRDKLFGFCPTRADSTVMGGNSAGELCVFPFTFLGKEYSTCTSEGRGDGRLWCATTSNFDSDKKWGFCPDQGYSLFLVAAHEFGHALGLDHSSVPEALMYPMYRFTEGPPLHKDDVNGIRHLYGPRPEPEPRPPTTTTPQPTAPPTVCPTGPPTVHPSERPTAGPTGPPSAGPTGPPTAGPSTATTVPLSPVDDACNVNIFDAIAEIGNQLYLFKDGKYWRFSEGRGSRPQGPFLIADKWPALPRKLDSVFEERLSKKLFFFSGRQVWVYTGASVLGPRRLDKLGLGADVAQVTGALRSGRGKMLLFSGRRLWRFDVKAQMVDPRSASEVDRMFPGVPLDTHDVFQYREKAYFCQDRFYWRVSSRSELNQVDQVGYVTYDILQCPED

[3] = molecular target: Collagenase 3 (Homo sapiens, UniProt P45452)
[4] = molecular target: 72 kDa type IV collagenase (Homo sapiens, UniProt P08253); test: Inhibition of MMP2
Chain of 72 kDa type IV collagenase (P08253 whole entry): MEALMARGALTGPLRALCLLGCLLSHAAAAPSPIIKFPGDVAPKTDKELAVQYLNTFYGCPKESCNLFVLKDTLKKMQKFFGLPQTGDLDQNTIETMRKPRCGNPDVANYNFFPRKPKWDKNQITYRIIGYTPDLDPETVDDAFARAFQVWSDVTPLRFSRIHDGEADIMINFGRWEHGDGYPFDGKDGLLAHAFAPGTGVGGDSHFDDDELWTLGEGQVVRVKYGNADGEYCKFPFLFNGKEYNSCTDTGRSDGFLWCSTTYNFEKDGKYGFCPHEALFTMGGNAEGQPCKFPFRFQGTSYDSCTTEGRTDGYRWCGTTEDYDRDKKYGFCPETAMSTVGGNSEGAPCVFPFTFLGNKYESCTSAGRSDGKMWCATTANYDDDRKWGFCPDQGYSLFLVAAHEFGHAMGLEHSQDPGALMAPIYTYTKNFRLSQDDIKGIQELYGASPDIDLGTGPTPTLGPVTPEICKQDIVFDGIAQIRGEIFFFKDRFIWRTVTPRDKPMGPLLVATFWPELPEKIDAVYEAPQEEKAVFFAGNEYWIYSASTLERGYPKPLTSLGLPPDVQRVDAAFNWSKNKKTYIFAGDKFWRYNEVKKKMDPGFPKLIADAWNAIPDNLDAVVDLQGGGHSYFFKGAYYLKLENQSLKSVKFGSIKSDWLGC

[5] = Lipophilicity, log D of the compound; type: physicochemical; settings: octanol/water
Procedure, shortened: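 Shake-flask partition of ¹⁸F-radioligand between 1-octanol and 0.02 M phosphate buffer, pH 7.4. Both layers gamma-counted with decay back-correction. log D taken as log of cpm/mL octanol over cpm/mL buffer. Four repeats, reported as mean ± SD.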

[6] = Stability in C57BL/6 mouse plasma at 13 to 38 MBq.kg^-1 after 2.5 mins; type: ADME, organism-based; settings: read-out: Stability
Procedure, shortened: (§1)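 Adult C57BL/6 mice (male and female, 25-30 g) received an ¹⁸F-radiotracer bolus in the tail vein and were killed with i.v. pentobarbitone at 2.5 or 20 min. Blood was drawn by cardiac puncture and plasma separated. Plasma from 2-3 mice (2.5 min) or 4 mice (20 min) was pooled and deproteinized with ice-cold acetonitrile. Supernatant was spiked with unlabeled reference and run on radio-HPLC to give the fraction of intact tracer versus metabolites.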

[7] = Stability in C57BL/6 mouse plasma at 13 to 38 MBq.kg^-1 after 20 mins; type: ADME, organism-based; settings: read-out: Stability; procedure, shortened: as §1

Chain of Neutrophil collagenase (P22894 whole entry): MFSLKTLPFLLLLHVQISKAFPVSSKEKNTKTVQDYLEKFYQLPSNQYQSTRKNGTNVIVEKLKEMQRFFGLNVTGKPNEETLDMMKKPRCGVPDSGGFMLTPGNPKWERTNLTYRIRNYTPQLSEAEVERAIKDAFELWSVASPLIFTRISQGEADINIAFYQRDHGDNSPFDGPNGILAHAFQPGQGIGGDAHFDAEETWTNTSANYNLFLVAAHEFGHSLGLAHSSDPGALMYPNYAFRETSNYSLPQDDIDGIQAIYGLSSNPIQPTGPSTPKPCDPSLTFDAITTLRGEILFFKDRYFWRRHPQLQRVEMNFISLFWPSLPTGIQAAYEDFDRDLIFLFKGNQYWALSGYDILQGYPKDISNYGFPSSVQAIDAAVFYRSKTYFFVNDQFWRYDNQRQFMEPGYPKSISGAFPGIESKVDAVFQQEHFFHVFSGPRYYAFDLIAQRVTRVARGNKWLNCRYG

IC50 [1] [nM] | IC50 [2] [nM] | IC50 [3] [nM] | IC50 [4] [nM] | logD [5] | remaining at 2.5 min [6] [%] | remaining at 20 min [7] [%] | Compound
2 | 50 | 11 | 4 | – | – | – | CC(C)[C@H](C(=O)NO)N(Cc1ccccc1)S(=O)(=O)c1ccc(OCCF)cc1
78000 | 10000 | 41000 | 20000 | – | – | – | COc1ccc(S(=O)(=O)N(Cc2cccnc2F)[C@@H](C(=O)O)C(C)C)cc1
2460 | 1300 | > 100000 | 5590 | – | – | – | CC(C)[C@H](C(=O)O)N(Cc1ccccc1)S(=O)(=O)c1ccc(OCCF)cc1
1200 | 1330 | 1340 | 992 | – | – | – | CC(C)[C@H](C(=O)NO)N(Cc1cccnc1)S(=O)(=O)c1ccc(N(C)C)cc1
14000 | 15000 | 14000 | 41000 | – | – | – | CC(C)[C@H](C(=O)O)N(Cc1ccccc1)S(=O)(=O)c1ccc(N(C)C)cc1
– | 1350 | – | 207 | – | – | – | CC(C)[C@H](C(=O)O)N(Cc1ccccc1)S(=O)(=O)c1ccc(OCCI)cc1
– | – | – | – | 2.02 | 86 | 37 | CC(C)[C@H](C(=O)NO)N(Cc1ccccc1)S(=O)(=O)c1ccc(OCC[18F])cc1
3 | 69 | 10 | 22 | – | – | – | CC(C)[C@H](C(=O)NO)N(Cc1ccccc1)S(=O)(=O)c1ccc(OCCI)cc1
754 | 821 | 9140 | 4350 | – | – | – | CC(C)[C@H](C(=O)O)N(Cc1ccccc1)S(=O)(=O)c1ccc(F)cc1
– | – | – | – | 1.34 | – | 53 | CC(C)[C@H](C(=O)NO)N(Cc1cccnc1)S(=O)(=O)c1ccc(OCC[18F])cc1
20 | 23 | 24 | 2 | – | – | – | COc1ccc(S(=O)(=O)N(Cc2ccc(Br)nc2)[C@@H](C(=O)NO)C(C)C)cc1
18 | 51 | 50 | 19 | – | – | – | COc1ccc(S(=O)(=O)N(Cc2cccnc2F)[C@@H](C(=O)NO)C(C)C)cc1
14 | 5150 | 10 | 756 | – | – | – | CC(C)[C@H](C(=O)NO)N(Cc1cccnc1)S(=O)(=O)c1ccc([N+](=O)[O-])cc1
71000 | > 100000 | > 100000 | > 100000 | – | – | – | CC(C)[C@H](C(=O)O)N(Cc1cccnc1)S(=O)(=O)c1ccc(F)cc1
105 | 614 | 10 | 335 | – | – | – | CC(C)[C@H](C(=O)NO)N(Cc1ccccc1)S(=O)(=O)c1ccc(N(C)C)cc1
7480 | 35000 | 34000 | 9110 | – | – | – | COc1ccc(S(=O)(=O)N(Cc2cccnc2Br)[C@@H](C(=O)O)C(C)C)cc1
22000 | 9820 | 30000 | 35000 | – | – | – | COc1ccc(S(=O)(=O)N(Cc2ccc(F)nc2)[C@@H](C(=O)O)C(C)C)cc1
75 | 103 | 59 | 30 | – | – | – | COc1ccc(S(=O)(=O)N(Cc2cccnc2Br)[C@@H](C(=O)NO)C(C)C)cc1
12 | 281 | 384 | 239 | – | – | – | CC(C)[C@H](C(=O)NO)N(Cc1ccccc1)S(=O)(=O)c1ccc(F)cc1
6760 | 6930 | 3260 | 6120 | – | – | – | COc1ccc(S(=O)(=O)N(Cc2ccc(Br)nc2)[C@@H](C(=O)O)C(C)C)cc1
228 | 414 | 527 | 120 | – | – | – | CC(C)[C@H](C(=O)NO)N(Cc1cccnc1)S(=O)(=O)c1ccc(F)cc1
0.9 | 0.5 | 0.9 | 8 | – | – | – | COc1ccc(S(=O)(=O)N(Cc2ccc(F)nc2)[C@@H](C(=O)NO)C(C)C)cc1

Compound | IC50 [1] [nM] | IC50 [2] [nM] | IC50 [3] [nM] | IC50 [4] [nM] | logD [5] | remaining at 2.5 min [6] [%] | remaining at 20 min [7] [%]
CC(C)[C@H](C(=O)NO)N(Cc1cccnc1)S(=O)(=O)c1ccc(OCCF)cc1 | 2 | 7 | 0.8 | 3 | – | – | –
